Assay: Toxicity liver stage against HepG2, at 10uM
Assay type: cell-based
Parameters: test concentration 10 uM, cell line HepG2-A16-CD81EGFP
Conditions: human, HepG2-A16-CD81EGFP cells; read-out: INHIBITION
Method in brief: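 Uninfected HepG2-A16-CD81EGFP cells, 3 × 10^3 per well, 1536-well, plated on prespotted compound at 10 μM final, parasite-free screening media added to match infected plates; puromycin 10 μM positive, DMSO 0.5% negative; run in parallel with 48 h PbLuc assay at 37 °C, 5% CO2; viability by CellTiter-Glo luminescence, normalized to controls.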

Structure (SMILES) | cytotoxicity at 10 µM [%]
O=C1CC(N2CCN(c3ccc(O)cc3)CC2)C(=O)N1Cc1cccs1 (centres undefined) | 5.77
CC(C)(CO)Nc1c(NCc2ccncc2)c(=O)c1=O | -3.97
CC(C)CC(=O)Nc1ccc2c(c1)ncn2CC(=O)NCCN(C)C | -7.58
Cc1ccc(-c2csc3c(=O)[nH]c(N4CCCC(C(=O)O)C4)nc23)cc1 (centres undefined) | -68
CCOc1ccccc1C(=O)NCCc1ccoc1 | 8.54
Cc1nc(N2CCN(C(=O)c3cccnc3)CC2)cc(-n2cccc2)n1 | -5.19
O=C(CN1C(=O)CCC1=O)N1CCOC2(CCOCC2)C1 | 4.1
COCCNc1c(C#N)c2c(c3nncn13)CN(C)CC2 | 6.83
CCOC1Sc2nnc(C)n2N=C1c1ccc(F)cc1 (centres undefined) | 4.48
CCOC(=O)CCC(=O)N1CCC(Oc2ccc(C(F)(F)F)cn2)CC1 | 11.6
O=C(NCC1CCCO1)c1cc(Sc2ncccn2)ccn1 (centres undefined) | -17.2
CSCc1cccc(S(=O)(=O)N2CCC(C)CC2)c1 | 13.1
CCOCCCNC(=O)c1cc(C)nc(N2CCCC2)n1 | 1.11
Cc1cncc(CN2CC[C@@](O)(CNC(=O)c3c[nH]cn3)[C@H](O)C2)c1 | -1.68
CCc1cc(O)n2nc(C3CCN(C(=O)c4ccncc4)CC3)cc2n1 | 3.51
COC(=O)c1cccc(C2CNCCN2C)c1 (centres undefined) | 0.5
N[C@@H]1CCCN(C(=O)Cc2c[nH]c3ccccc23)[C@H]1c1ccccc1F | 7.45
CCOCCN1CCC(c2cnccn2)CC1 | 5.8
Cc1nc(C2CCN(c3ccccc3)CC2)no1 | -28.4
Cc1noc(C)c1-c1cncc(C2CCCN2Cc2c[nH]cn2)n1 (centres undefined) | -12.4
Cc1ccc(O)c(CN2CCc3nc(-c4cccnc4)nc(O)c3C2)c1 | 5.19

Structure (SMILES) | cytotoxicity at 10 µM [%]
O=S(=O)(N1CCOCC1)N1CCC(Oc2cnccn2)CC1 | -23.3
c1cc2nccc(CC3CCCN(Cc4ncc[nH]4)CC3)c2cn1 (centres undefined) | -2.06
Cc1cnn(CC(C)NCc2ccc(C#N)cc2)c1 (centres undefined) | -11.8
CC(c1ccncc1)N(C)S(C)(=O)=O (centres undefined) | 1.18
CN1CCOC(C(=O)Nc2nc(-c3ccc4c(c3)CCC4)n[nH]2)C1 (centres undefined) | -7.53
Cc1noc(CNc2ccc(CC(=O)N3CCSCC3)cc2)n1 | -2.29
CCNC(=O)NC(C)(C)C(=O)NCCc1csc2ccccc12 | -15.5
Cc1sc(C(=O)NS(C)(=O)=O)cc1-c1ccc(F)cc1 | 2.53
COCCCN1Cc2cccc(NC(=O)c3cc(F)ccc3F)c2C1 | -1.74
c1ncc2c(n1)CN(c1ncnc3[nH]ccc13)CC2 | -4.28
O=C(NCc1ccnc(OCC2CC2)c1)C1COc2ccccc2O1 (centres undefined) | -3.88
CC(C)N(C)C(=O)c1ccc(CNc2cncc(Cl)n2)cc1 | 2.87
Nc1cc2c(nn1)CCN(C(=O)CCc1ccc3c(c1)OCO3)C2 | 3.23
CC(C(=O)N1CCC(Cc2ccc(F)cc2)CC1)n1ccnc1 (centres undefined) | 4.57
CS(=O)(=O)NC1CCCN(c2ccc(C#N)cn2)C1 (centres undefined) | -12.7
Cc1cc(CNC(=O)NCCOc2ccc(F)c(F)c2)on1 | 16.3
CC(C)C(=O)NCc1ccnc(Oc2ccc(F)cc2)c1 | 6.06
CCN1CCN(C(=O)NCc2ccccc2Cn2cncn2)CC1 | 0.663
CC(C)S(=O)(=O)NCC1CCCN(C(=O)c2ccc(Cl)cc2)C1 (centres undefined) | -3.44
CCc1cc(CNC(=O)N2CCN(c3nc(C)c(C)s3)CC2)on1 | -11.6
O=C(NCCCOC1CCOC1)NC(C1CC1)C1CC1 (centres undefined) | -5.36

Structure (SMILES) | cytotoxicity at 10 µM [%]
COCCn1cc(NCc2c[nH]nc2C(C)(C)C)cn1 | -2.35
Cc1noc(C)c1CSc1nc(=O)ccn1C(C)C | 5.95
CCOc1ccc(NC(C)C(=O)Nc2cc(C)no2)cc1 (centres undefined) | 7.04
COc1cc(CN(C)CCc2ccncc2)c(SC)cc1OC | -2.92
O=S(=O)(C1CC1)N1CCC2(CCCN(Cc3ccccn3)C2)CC1 | 5.97
CCOCC(=O)N1CCC(c2nccn2Cc2cscn2)CC1 | -5.58
CCc1ccc(CN(CC)Cc2ccc(S(=O)(=O)NC)cc2)cc1 | -8.55
Cc1nn2c(N3CCC(C#N)CC3)cc(-c3ccccc3)nc2c1C | -8.6
CCc1nc(NC2CCCN(C(=O)c3cccs3)C2)c2cnn(C)c2n1 (centres undefined) | 13.9
CC(=O)N[C@@H]1CN(Cc2ccco2)C[C@H]1c1ccc(C)o1 | -3.33
Cn1nnnc1SCCNC(=O)CC1CCc2ccccc21 (centres undefined) | -2.49
CC(C)[C@@H]1CN(S(=O)(=O)Cc2ccccc2)C[C@H]1NS(=O)(=O)N(C)C | -0.625
COCCN(C)CCN1CC2(CCN(C3CCOC3)CC2)OC1=O (centres undefined) | 4.63
Cc1nonc1C1CCCN1C(=O)CCc1cc2n(n1)CCCNC2 (centres undefined) | -5.65
CCC(C)N(Cc1cccnc1)C(=O)c1ccc(OC)cc1O (centres undefined) | 8.65
CSc1ccccc1CCC1CCS(=O)(=O)C1 (centres undefined) | 3.75
N#Cc1cccc(C(=O)N2C[C@H](CO)C[C@H](CN3CCCC3)C2)c1 | -1.04
CC(=O)c1ccc(C(=O)N2C[C@@H](CN3CCCC3)[C@@H](CO)C2)cc1 | -0.434
CCc1cc(C(=O)N2CCC(C3CCN(c4ncccn4)CC3)C2)on1 (centres undefined) | 2.25
CCCc1nnc(NC2CCN(Cc3ccc(F)c(F)c3)CC2)o1 | -1.48
COc1ccc(-c2n[nH]cc2CN(C)Cc2nonc2C)c(F)c1 | -6.46

Structure (SMILES) | cytotoxicity at 10 µM [%]
CCn1cnnc1CCNc1nc(C)cc(C)c1C#N | 2.56
CCOc1ccc2[nH]c(=O)c(CN3CCCC3c3ccccn3)cc2c1 (centres undefined) | -7.04
Cc1cc(C)n(-c2ccccc2NC(=O)NCCS(=O)(=O)CC(C)C)n1 | -3.92
Nc1cc(CCC2CN(Cc3ccc(C(=O)O)cc3)CCO2)ccn1 (centres undefined) | 6.98
CC(C)c1ccc(OCCNC(=O)CN2CCN(C)CC2C)cc1 (centres undefined) | -13.2
COCCOc1cccc(CNCc2c(C)nn(C)c2N(C)C)c1 | -7.19
Cc1nc(C)n(CC2CCCN2Cc2nc(-c3ccccn3)no2)n1 (centres undefined) | -9.48
c1csc(-c2nc(CNC3CCc4ncnn4C3)cs2)c1 (centres undefined) | 2.07
O=C(Nc1nccs1)NC1CCN(Cc2ccccc2)C1 (centres undefined) | -9.93
CCc1nc(C2CCCN2C(=O)c2ncoc2CC)no1 (centres undefined) | -12.8
Cc1ncsc1C(=O)N(C)Cc1cccc(Cl)c1 | -1.27
CC(C)c1nnc2n1CCN(C(=O)CN1Cc3ccccc3C1=O)C2 | -1.81
CCOC(=O)CN1CCC(C(=O)c2cc(F)ccc2F)CC1 | -8.11
COc1ccc(CNC(=O)N(Cc2ccc(F)cc2F)C2CC2)cn1 | -6.67
CCN(CC1CCCO1)C(=O)Nc1cc(OC)c(OC)cc1C (centres undefined) | -10.9
O=C(C1CCC1)N1CCN(c2snc3ccccc23)CC1 | 11.2
Cc1csc(N2CCCN(Cc3noc(C)n3)CC2)n1 | -4.26
CNC(=O)c1ccc2c(c1)C1(CCN(CC(C)C)CC1)C(=O)N2 | -2.56
CC(C)OCc1nn(C)c2c1CCN(CC1CC1)C2 | 4.91
Fc1ccccc1OCCc1cc(C2CNCCO2)n[nH]1 (centres undefined) | -2.16
CC(C)CS(=O)(=O)N1C[C@@H]2C[C@H](C(=O)N3CCCC3)[C@H](C1)O2 | 17

From ChEMBL document CHEMBL4513216, “Probing the Open Global Health Chemical Diversity Library for Multistage-Active Starting Points for Next-Generation Antimalarials” (ACS Infect Dis, 2020)
